{"data": "Published values of several laboratories", "target": "Cyclin-dependent kinase-like 1 (CDKL1, Homo sapiens, UniProt Q00532)", "note": "Protocols differ between the studies behind these lines."}
{"SMILES": "C[C@H]1CCN(c2nccc(-c3cnn4ncccc34)n2)C1", "assay": "binding", "setting": "1 µM", "remaining binding [%]": 62}
{"SMILES": "N#Cc1ccc(Nc2ccc3[nH]c(=O)[nH]c3c2)c(Cl)c1", "assay": "binding, competition with immobilised ligand", "setting": "1 µM", "remaining binding [%]": 84}
{"SMILES": "O=C(c1ccc(Nc2ncc(Cl)c(-c3ccc(Cl)s3)n2)cc1)N1CCC(N2CCCC2)CC1", "assay": "binding, competition with immobilised ligand", "setting": "1 µM", "remaining binding [%]": 32}
{"SMILES": "O=C1NC(c2ccccn2)Sc2ccccc21 (centres unmarked)", "assay": "cell-free assay, competition with immobilised ligand", "setting": "1 µM", "remaining binding [%]": 75}
{"SMILES": "CN(CCCC(F)(F)F)c1nccc(-c2cnn3ncccc23)n1", "assay": "binding", "setting": "1 µM", "remaining binding [%]": 83}
{"SMILES": "COc1ncc2cc3ccccc3nc2c1C#N", "assay": "binding, competition with immobilised ligand", "setting": "5 µM", "remaining binding [%]": 100}
{"SMILES": "F[C@@H]1CCN(c2nccc(-c3cnn4ncccc34)n2)C1", "assay": "binding", "setting": "1 µM", "remaining binding [%]": 89}
{"SMILES": "FC(F)(F)Oc1cccc(-c2cnc3ccc(-c4ccncc4)nn23)c1", "assay": "cell-free assay, competition with immobilised ligand", "setting": "5 µM", "remaining binding [%]": 68}
{"SMILES": "COc1cnc(Nc2cccc(S(N)(=O)=O)c2)nc1N1CCN(c2ccccc2)CC1", "assay": "binding, competition with immobilised ligand", "setting": "1 µM", "remaining binding [%]": 86}
{"SMILES": "CNC(=O)Nc1ccc2c(c1)CC[C@@]21OC(=O)N(CC(=O)N(Cc2ccc(F)cc2)[C@@H](C)C(F)(F)F)C1=O", "assay": "binding, competition with immobilised ligand", "setting": "1 µM", "remaining binding [%]": 86}
{"SMILES": "O=C(NCCCN1CCOCC1)c1ccc(Nc2nccc(-c3cc4ccccc4s3)n2)cc1", "assay": "binding, competition with immobilised ligand", "setting": "1 µM", "remaining binding [%]": 54}
{"SMILES": "Cc1nccc(COC(=O)N2C[C@@H]3[C@@H](CNC(=O)c4ccc5[nH]nnc5c4)[C@@H]3C2)n1", "assay": "cell-free assay, competition with immobilised ligand", "setting": "1 µM", "remaining binding [%]": 81}
{"SMILES": "N[C@H]1CCN(c2nccc(-c3cnn4ncccc34)n2)C1", "assay": "binding", "setting": "1 µM", "remaining binding [%]": 80}
{"SMILES": "C[C@@H](c1cccc(C#N)c1)n1cc(Cl)cc(C(N)=O)c1=N", "assay": "binding, competition with immobilised ligand", "setting": "1 µM", "remaining binding [%]": 100}
{"SMILES": "COc1cnc(Nc2cccc(S(N)(=O)=O)c2)nc1N1CCN(c2ccccc2)C(=O)C1", "assay": "binding, competition with immobilised ligand", "setting": "1 µM", "remaining binding [%]": 92}
{"SMILES": "CN(C)c1ncc(F)c(-c2cnn3ncccc23)n1", "assay": "binding", "setting": "1 µM", "remaining binding [%]": 100}
{"SMILES": "Cc1cnc(Nc2ccc(C(=O)N3CCC(N4CCCC4)CC3)cc2)nc1-c1cc2ccccc2s1", "assay": "binding, competition with immobilised ligand", "setting": "1 µM", "remaining binding [%]": 50}
{"SMILES": "Cc1cnn2ncc(-c3ccnc(N(C)C)n3)c2c1", "assay": "binding", "setting": "1 µM", "remaining binding [%]": 73}
{"SMILES": "Cc1nc(N2CC[C@@H](O)C2)ncc1-c1cc(C(F)(F)F)cc2[nH]ncc12", "assay": "binding, competition with immobilised ligand", "setting": "1 µM", "remaining binding [%]": 77}
{"SMILES": "O=C(Nc1c[nH]nc1C(=O)NC1CCNCC1)c1cc(F)cc(F)c1", "assay": "binding, competition with immobilised ligand", "setting": "1 µM", "remaining binding [%]": 95}
